PP1 counter: counter-screen for PP5 inhibitors: inhibitors of human PP1-alpha. 320,000 tested, 0.9% active. inhibition, % at 6.7 µM. P62136. purified PP1alpha, OMFP fluorescence;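 active means inhibition above the mean inhibition of all tested compounds plus 3 SD, computed separately for each screening campaign, cut at about 15% in these data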
NadD block: blocks S. aureus nicotinate mononucleotide adenylyltransferase. purified NadD enzyme, colorimetric absorbance read-out. inhibition, % at 20 µM. 360,000 tested, 0.78% active; in the data active means inhibition above about 26%
Rpn11 block: Rpn11 (human) deubiquitinase inhibition; O00487; human 26S proteasome, Ub4-pepOG fluorescence polarization; 20S core pre-blocked with epoxomicin; inhibition, % at 20 µM; 360,000 tested, 0.59% active;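 active means inhibition at 20 µM, scaled to each plate's controls, above about 33%, limit read from the data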
Target sequence (O00487 whole entry, looked up): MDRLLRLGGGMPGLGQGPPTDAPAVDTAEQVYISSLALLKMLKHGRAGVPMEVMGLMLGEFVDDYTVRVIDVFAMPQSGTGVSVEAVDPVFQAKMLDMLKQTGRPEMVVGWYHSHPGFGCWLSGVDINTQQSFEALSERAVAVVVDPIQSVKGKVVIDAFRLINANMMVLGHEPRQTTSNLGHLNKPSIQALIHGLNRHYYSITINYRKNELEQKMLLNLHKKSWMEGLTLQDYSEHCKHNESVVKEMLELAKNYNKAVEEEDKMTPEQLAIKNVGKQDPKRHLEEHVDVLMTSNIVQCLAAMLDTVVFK
CSN inh: blocks human CSN-mediated cullin deneddylation. Purified CSN, SCF-Nedd8-OG deneddylation, fluorescence polarization. inhibition, % at 12.5 µM. 360,000 tested, 0.38% active. AID 651999;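 active means pattern-corrected inhibition above about 35%, with an unprinted fluorescence ratio check between 0.5 and 1.5, limit read from the data, passing the limit was not always enough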;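 further: 0% = enzyme with substrate and 100% = substrate without enzyme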
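Assay system: Purified human Csn5 enzyme expressed in HEK293T cells | Amount: Enzyme 0.24 nM | Measured by: Fluorescence polarization readout | Medium: Tris/NaCl/DTT buffer, pH 7.5 | Compound dosing: One concentration, 12.5 µM, 0.25% DMSO | Times: 90 min incubation of compound, enzyme and substrate at room temperature | Control set: no-enzyme wells high, enzyme-with-substrate wells low | Read-out: % inhibition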
HNF4A DNA FP: change in binding of human HNF4 alpha to DNA; 360,000 tested, 0.3% active; activity change, % at 10 µM; P41235; HNF4a-FITC DNA binding, fluorescence polarization, 1 h; in the data active means activity change above about 30%, passing the limit was not always enough
Target sequence (P41235 whole entry, looked up): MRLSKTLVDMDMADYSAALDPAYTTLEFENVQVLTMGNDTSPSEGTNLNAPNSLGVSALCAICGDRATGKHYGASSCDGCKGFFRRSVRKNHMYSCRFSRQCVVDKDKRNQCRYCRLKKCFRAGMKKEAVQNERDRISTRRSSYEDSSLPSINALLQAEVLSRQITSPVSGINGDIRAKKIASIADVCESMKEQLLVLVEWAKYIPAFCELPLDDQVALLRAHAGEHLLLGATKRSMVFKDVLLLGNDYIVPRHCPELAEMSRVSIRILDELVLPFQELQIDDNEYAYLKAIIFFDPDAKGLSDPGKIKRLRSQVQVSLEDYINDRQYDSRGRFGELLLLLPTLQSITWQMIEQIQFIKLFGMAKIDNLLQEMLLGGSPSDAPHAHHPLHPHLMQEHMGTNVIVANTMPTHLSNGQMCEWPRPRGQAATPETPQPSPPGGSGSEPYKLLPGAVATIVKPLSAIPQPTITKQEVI
TPT1 inh: inhibitors of Candida albicans tRNA 2'-phosphotransferase TPT1 | inhibition, % at 5 µM | AID 1962 | recombinant caTPT1, FP RNA substrate dephosphorylation | 300,000 tested, 0.81% active;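 active means inhibition above the mean of all tested compounds plus 3 SD, set per screening campaign, cut at about 24% in these data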;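 further: plate controls were DMSO alone for no effect and ferristatin control at 100 nM for full effect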
TPT1 inh confirm: TPT1 (C. albicans) inhibition, confirmation; AID 2149; recombinant caTPT1, fluorescence polarization, RNase T1 coupled; shares compounds with TPT1 inh; inhibition, % at 5 µM; 2,400 tested, 74% active;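 active means inhibition above the primary screen limit, the mean inhibition of all tested compounds plus 3 SD, cut at about 25% in these data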
RNase T1 counter: blocks Aspergillus oryzae RNase T1, a TPT1 counter-screen | inhibition, % at 5 µM | RNase T1 cleavage, fluorescence polarization, 1536-well | shares compounds with TPT1 inh | 2,400 tested, 83% active;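 active means inhibition above the solvent-only control well mean plus 3 SD, limit set per screening run, cut at about 23% in these data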;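 further: plate controls were DMSO wells with enzyme for no effect and wells without RNase T1 for full effect; inhibitors block cleavage so intact labeled substrate keeps polarization high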
Rpn11 confirm: Rpn11 inhibition confirmation, single concentration; shares compounds with Rpn11 block; purified human 26S proteasome, Ub4-pepOG fluorescence polarization; proteasome pretreated with epoxomicin; inhibition, % at 20 µM; 1,900 tested, 29% active; AID 602318
MMP-2 counter-1: counter-screen for RPN11 inhibitors: inhibition of human MMP-2 | shares compounds with Rpn11 block | inhibition, % at 20 µM | recombinant MMP-2, FRET peptide cleavage fluorescence | AID 602330 | 1,900 tested, 4% active;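 further: human MMP-2 activated beforehand with APMA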
Thrombin FP: blocks bovine thrombin, flagging nonselective RPN11 hits | shares compounds with Rpn11 block | bovine thrombin cleavage of Ub4-pepOG, fluorescence polarization | inhibition, % at 20 µM | 1,900 tested, 13% active | AID 602333;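 active means mean inhibition at least 40% at 20 µM, or signal 3 deviations below plate average, so some actives read negative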;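 further: plate controls were thrombin with DMSO for no effect and buffer wells lacking thrombin for full effect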
CSN deneddyl val: Csn5 (human) deneddylation inhibition, single-concentration validation | shares compounds with CSN inh | Csn5 deneddylation of SCF-Nedd8OG, fluorescence polarization, 90 min | inhibition, % at 16.6 µM | 540 tested, 62% active | AID 720654; in the data active means inhibition above about 50%;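 further: 0% = DMSO with enzyme and 100% = no enzyme wells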
MMP-2 counter-2: counter-screen for CSN deneddylation inhibitors: human MMP-2 inhibition; shares compounds with CSN inh; recombinant MMP-2, FRET substrate fluorescence, 60 min; inhibition, % at 16.6 µM; 540 tested, 33% active;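 active means corrected plate-normalized z-score of 5 or more, or -5 or less, or inhibition of 15% or more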;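 further: plate controls were DMSO wells with enzyme for no effect and buffer wells lacking MMP-2 for full effect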
Thrombin counter: thrombin (bovine) inhibition, counter-screen for CSN hits. shares compounds with CSN inh. bovine thrombin cleavage of Ub4-pepOG, fluorescence polarization. inhibition, % at 16.6 µM. 540 tested, 49% active. AID 720656;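 active means inhibition at or above a set limit, with a fluorescence interference ratio between 0.5 and a set maximum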
* hit, by the source's call; x = no result shown; + = active, no number. Rows were chosen to be rich in hits. Some 2.7% of all compounds tested hit in one or more screens of this group. Unless noted, no stated cut-off is given here; in the data, active means inhibition above about 40%; inactive means the rest.

SMILES | PP1 counter | NadD block | Rpn11 block | CSN inh | HNF4A DNA FP | TPT1 inh | TPT1 inh confirm | RNase T1 counter | CSN deneddyl val | MMP-2 counter-2 | Thrombin counter | others
CCN1C(=O)/C(=C\C=C2/C=CC=CN2CC)SC1=S | 1.5 | 7.6 | x | 52.8* | 136.2* | 26.6* | 36.1* | 55.4* | 61.0* | 22.6* | 62.7*
C=CCN1C=CC(=CC=C(C#N)C#N)C=C1 | -3.0 | -0.1 | x | 91.2* | 118.6 | 137.0* | 158.0* | 154.7* | 97.5* | 7.6 | 78.6*
COc1ccc(/C=C2\C(=O)NC(=S)N2C(=O)c2ccc(C)cc2)cc1 | 15.7* | 22.2 | 64.2* | 48.1* | 16.1 | 49.2* | 65.5* | 78.2* | -3.9 | 10.2 | 36.6* | Rpn11 confirm=106.8*;MMP-2 counter-1=17.6;Thrombin FP=56.4*
COC1=CC(=Cc2c(N)n3nc(CC(=O)N4CCOCC4)sc3nc2=O)C=C(OC)C1=O | -3.4 | 1.4 | x | 88.2* | 62.4* | 50.0* | 131.9* | 130.7* | 94.4* | -20.5 | 82.6*
COc1ccc(CNC(=O)C2CCC(=O)N(C3CCCCCC3)C2)c(OC)c1 (centres undefined) | x | 2.2 | -0.8 | 4.7 | 2.8 | x | x | x | x | x | x
CN=c1scc(-c2ccccc2F)n1/N=C/c1ccc(O)c(O)c1O | x | 23.4 | -13.2 | -0.2 | -7.6 | x | x | x | x | x | x
CN(C)c1ccc(/C=C2\C(=N)N3N=C(CC(=O)N4CCCCC4)SC3=NC2=O)cc1 | -6.1 | 18.2 | x | 90.4* | 135.3 | 122.1* | 140.4* | 148.3* | 75.5* | -57.3* | 94.1*
CCOc1ccc2nc(N3CCCCCC3)sc2c1 | -0.6 | -5.9 | -2.7 | 3.5 | 0.7 | 0.7 | x | x | x | x | x
CCOC(=O)C1CCCN(C(=O)c2ccc(S(=O)(=O)Nc3ccccc3OC)cc2)C1 (centres undefined) | -2.4 | -5.5 | 8.5 | 1.2 | -1.8 | x | x | x | x | x | x
CCOC(=O)/C(=C/C1=CC(=C/N(C)C)/C(=O)O1)C(C)=O | 1.4 | -3.1 | x | 92.7* | 65.6* | 124.2* | 140.2* | 137.8* | 120.6* | -23.2 | 82.0*
CC(=O)C1=C(C)NC(SCC(=O)Nc2nc3ccccc3s2)=C(C#N)C1c1ccc(Cl)cc1 (centres undefined) | 5.8 | 18.4 | 10.6 | 1.5 | 1.1 | 1.1 | x | x | x | x | x
NNC(=O)c1cc2c(ccc3ccccc32)o1 | 4.8 | 0.2 | -10.2 | -6.3 | -0.5 | 1.6 | x | x | x | x | x
Cc1ccc2nc(/C(C#N)=C\c3ccc([N+](=O)[O-])o3)[nH]c2c1 | 1.6 | 8.4 | 47.9* | 51.6* | 103.3 | 54.9* | 46.8* | 58.9* | 30.4 | 18.3* | 43.7* | Rpn11 confirm=11.7;MMP-2 counter-1=-18.2;Thrombin FP=19.3
C=CCSC1=N/C(=C\C=C\c2ccco2)C(=O)S1 | 9.0 | 5.5 | 36.7 | 57.5* | 1.4 | 29.2* | 27.7* | 38.1* | 68.4* | 29.8* | 8.0
O=[N+]([O-])c1ccc(N/N=C/c2c[nH]c3ccccc23)cc1 | 5.2 | 2.2 | 115.3* | 57.3* | 77.8* | 125.0* | 105.6* | 108.5* | 55.9* | -2.7 | 56.8* | Rpn11 confirm=84.2*;MMP-2 counter-1=-16.5;Thrombin FP=58.8*
O=[N+]([O-])c1ccc(N/N=C/C=C/c2ccco2)cc1 | -0.7 | -11.0 | x | 56.3* | 88.9* | 118.9* | 123.3* | 122.1* | 51.5* | -2.9 | 43.5*
O=C(N/N=C/c1c(O)ccc2ccccc12)c1cccc(C(F)(F)F)c1 | -2.8 | 16.2 | x | 69.4* | 91.8* | 135.2* | 149.1* | 137.1* | 63.5* | -24.8* | 49.0*
CCc1nc2ccc(C(=O)NCc3ccc(OC)cc3)cn2c1N(CCC(C)C)CCN(C)C | x | -7.5 | -12.5 | -4.9 | -6.2 | x | x | x | x | x | x
COc1ccc(N=Cc2c(O)c3ccccc3n2C(C)=O)cc1 | -0.7 | -8.9 | x | 60.8* | 96.7* | 121.8* | 130.9* | 128.5* | 50.3* | -25.7 | 56.4*
Clc1cccc(Cl)c1C[n+]1cccc2ccccc21 | -3.1 | -8.1 | 28.2 | 12.2 | 3.8 | 3.0 | x | x | x | x | x
O=C(O)c1cccc(-c2ccc(/C=N/Nc3ccc([N+](=O)[O-])cc3)o2)c1 | 6.1 | -4.4 | x | 92.5* | 124.2 | 124.5* | 125.5* | 119.9* | 50.6* | -4.7 | 49.1
Nc1ccc(/C=C/C(=O)c2cccs2)cc1 | -0.9 | 1.8 | x | 39.6* | 18.9 | 78.1* | 96.2* | 99.3* | 72.1* | -16.2 | 32.3*
O=C(Nc1ccc2c(c1)OCO2)Nc1ccc2c(c1)OCO2 | -3.7 | -4.1 | -5.8 | 6.8 | -0.5 | -1.7 | x | x | x | x | x
CN(C)c1ccc(S(=O)(=O)N(C)C)cc1NC(=O)Cc1cccc2ccccc12 | 0.9 | -6.6 | 3.5 | 4.2 | 0.9 | -4.6 | x | x | x | x | x
Cc1nn(Cc2ccccc2Cl)c(C)c1NC(=O)C1C2CCC(O2)C1C(=O)O (centres undefined) | x | -0.2 | -3.5 | -8.6 | -2.7 | x | x | x | x | x | x
SMILES | PP1 counter | NadD block | Rpn11 block | CSN inh | HNF4A DNA FP | TPT1 inh | TPT1 inh confirm | RNase T1 counter | CSN deneddyl val | MMP-2 counter-2 | Thrombin counter | others
CC(C)CC(=O)C1=C(O)C(=O)N(Cc2ccccc2)C1c1ccccc1 (centres undefined) | 0.1 | 0.4 | 4.1 | 2.5 | 3.6 | 2.7 | x | x | x | x | x
CCCOc1cccc(C2C(C(=O)c3ccc(C)o3)=C(O)C(=O)N2CCN2CCOCC2)c1 (centres undefined) | 5.9 | 4.6 | 1.5 | 7.3 | -5.8 | -2.5 | x | x | x | x | x
CC1(c2ccccc2)NC(=O)N(CC(=O)NNC(=O)c2cccc(Cl)c2)C1=O (centres undefined) | -0.5 | 10.6 | 3.5 | 0.8 | -2.2 | x | x | x | x | x | x
CCc1nnc(NC(=O)c2ccc(S(=O)(=O)N3CCCC(C)C3)cc2)o1 (centres undefined) | 10.9 | 8.9 | 6.9 | 1.0 | 1.7 | -2.5 | x | x | x | x | x
CCOc1cc(/C=C(/C#N)C(=O)Nc2ccc(O)cc2)cc(Br)c1O | 0.0 | -1.7 | x | 63.2* | 54.1* | + | 171.4* | 163.7* | 13.7 | -20.8 | 68.3*
CCc1nn(C(C)C(=O)N2CCN(c3ccc(OC)cc3)CC2)c(=O)c2cc3occc3n12 (centres undefined) | -3.4 | -0.6 | -10.5 | -4.9 | 0.5 | 0.0 | x | x | x | x | x
